Results as given in ChEMBL document CHEMBL3808334, “Synthesis and in vitro evaluation of novel triazine analogues as anticancer agents and their interaction studies with bovine serum albumin” (Eur J Med Chem, 2016).

What was measured:
[1] = Growth inhibition of human breast cancer cells incubated for 48 hrs by sulforhodamine B assay; format: functional; conditions: Cancer cell lines
[2] = Growth inhibition of human UACC62 cells assessed as cell growth at 10^-8 M incubated for 48 hrs by sulforhodamine B assay; format: functional; conditions: UACC-62, 48 h, read-out: Activity
[3] = Growth inhibition of human RXF393 cells assessed as cell growth at 10^-6 M incubated for 48 hrs by sulforhodamine B assay; format: functional; conditions: RXF 393, 48 h, read-out: Activity
[4] = system: SK-MEL-5; assay: Growth inhibition of human SK-MEL-5 cells assessed as cell growth at 10^-4 M incubated for 48 hrs by sulforhodamine B assay; format: functional; conditions: SK-MEL-5, 48 h, read-out: Activity
[5] = Growth inhibition of human SW620 cells assessed as cell growth at 10^-5 M incubated for 48 hrs by sulforhodamine B assay; format: functional; conditions: SW-620, 48 h, read-out: Activity
[6] = system: ACHN; assay: Growth inhibition of human ACHN cells assessed as cell growth at 10^-6 M incubated for 48 hrs by sulforhodamine B assay; format: functional; conditions: read-out: Activity
In short: (§1)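 Five-dose assay: five concentrations from 10-fold or ½-log serial dilutions. Cells are plated at 5,000–40,000 per well according to doubling time, grown 24 h, then exposed 48 h at 37 °C, 5% CO₂. Fixed with cold 50% TCA (final addition) for 60 min at 4 °C and stained with 0.4% SRB in 1% acetic acid. Bound dye is solubilized in 10 mM Tris base and read at 515 nm. GI₅₀ is where [(Ti−Tz)/(C−Tz)]×100 = 50, with a time-zero plate as Tz.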

[7] = system: A498; assay: Growth inhibition of human A498 cells incubated for 48 hrs by sulforhodamine B assay; format: functional; conditions: A498, 48 h; in short: as §1
[8] = system: SK-MEL-2; assay: Growth inhibition of human SK-MEL-2 cells assessed as cell growth at 10^-6 M incubated for 48 hrs by sulforhodamine B assay; format: functional; conditions: SK-MEL-2, 48 h, read-out: Activity
[9] = system: SK-MEL-2; assay: Growth inhibition of human SK-MEL-2 cells assessed as cell growth at 10^-7 M incubated for 48 hrs by sulforhodamine B assay; format: functional; conditions: SK-MEL-2, 48 h, read-out: Activity
[10] = system: NCI-H322M; assay: Growth inhibition of human NCI-H322M cells assessed as cell growth at 10^-5 M incubated for 48 hrs by sulforhodamine B assay; format: functional; conditions: read-out: Activity
[11] = system: NCI-H23; assay: Growth inhibition of human NCI-H23 cells assessed as cell growth at 10^-6 M incubated for 48 hrs by sulforhodamine B assay; format: functional; conditions: NCI-H23, 48 h, read-out: Activity
[12] = system: M14; assay: Growth inhibition of human M14 cells assessed as cell growth at 10^-6 M incubated for 48 hrs by sulforhodamine B assay; format: functional; conditions: M14, 48 h, read-out: Activity
[13] = Growth inhibition of human UO31 cells assessed as cell growth at 10^-6 M incubated for 48 hrs by sulforhodamine B assay; format: functional; conditions: UO-31, 48 h, read-out: Activity
[14] = Growth inhibition of human SNB75 cells assessed as cell growth at 10 uM incubated for 48 hrs by sulforhodamine B assay; format: functional; conditions: SNB-75, 48 h, read-out: Activity
[15] = system: SR; assay: Growth inhibition of human SR cells assessed as cell growth at 10 uM incubated for 48 hrs by sulforhodamine B assay; format: functional; conditions: read-out: Activity
[16] = Growth inhibition of human COLO205 cells assessed as cell growth at 10^-7 M incubated for 48 hrs by sulforhodamine B assay; format: functional; conditions: COLO 205, 48 h, read-out: Activity
In short: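 Cells seeded at 5,000–40,000/well according to doubling time and preincubated 24 h at 37 °C, 5% CO2. Time-zero plates were TCA-fixed. DMSO concentrate was diluted in medium with 50 µg/ml gentamicin to give five concentrations (10-fold or ½ log steps), then exposed 48 h. Cells were TCA-fixed, stained with 0.4% SRB and read at 515 nm. Percent growth was taken against time-zero and control; GI50, TGI and LC50 derived.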

[17] = system: MDA-MB-435; assay: Growth inhibition of human MDA-MB-435 cells assessed as cell growth at 10^-4 M incubated for 48 hrs by sulforhodamine B assay; format: functional; conditions: MDA-MB-435, 48 h, read-out: Activity
[18] = Growth inhibition of human SW620 cells assessed as cell growth at 10 uM incubated for 48 hrs by sulforhodamine B assay; format: functional; conditions: SW-620, 48 h, read-out: Activity
[19] = system: M14; assay: Growth inhibition of human M14 cells assessed as cell growth at 10^-7 M incubated for 48 hrs by sulforhodamine B assay; format: functional; conditions: M14, 48 h, read-out: Activity
[20] = target: Albumin (Bos taurus, UniProt P02769); assay: Binding affinity to bovine serum albumin assessed as binding constant in emission spectra by Benesie-Hildebrand plot analysis; format: ADME; conditions: cattle, isolated protein
In short: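 BSA, 10 µM, in 0.1 M phosphate buffer pH 7.4, titrated with compound (0–20 µM per the figure; diluted from 10⁻³ mol L⁻¹ DMSO stocks). Run at 300 K in a 1 cm quartz cell. UV spectra taken 200–800 nm after 5 min equilibration; fluorescence excited at 280 nm, emission 351 nm, slit 10 nm. K is the intercept/slope ratio of a linear fit of 1/(A₀−A) or 1/(F₀−F) vs 1/[compound].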

[21] = system: NCI-H226; assay: Growth inhibition of human NCI-H226 cells assessed as cell growth at 10^-7 M incubated for 48 hrs by sulforhodamine B assay; format: functional; conditions: NCI-H226, 48 h, read-out: Activity
[22] = system: SR; assay: Growth inhibition of human SR cells assessed as cell growth at 10^-8 M incubated for 48 hrs by sulforhodamine B assay; format: functional; conditions: read-out: Activity
[23] = Growth inhibition of human prostate cancer cells incubated for 48 hrs by sulforhodamine B assay; format: functional; conditions: Cancer cell lines
[24] = system: SK-MEL-5; assay: Growth inhibition of human SK-MEL-5 cells incubated for 48 hrs by sulforhodamine B assay; format: functional; conditions: SK-MEL-5, 48 h
In short: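 Cells were plated at 5,000–40,000 per well according to doubling time and preincubated 24 h at 37 °C in 5% CO2; time-zero plates were then TCA-fixed. Five concentrations (10-fold or ½-log dilutions, DMSO stock) were incubated 48 h. Cells were TCA-fixed, stained with 0.4% SRB and read at 515 nm. GI50 was taken where [(Ti−Tz)/(C−Tz)]×100 = 50.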

[25] = system: NCI-H322M; assay: Growth inhibition of human NCI-H322M cells assessed as cell growth at 10^-4 M incubated for 48 hrs by sulforhodamine B assay; format: functional; conditions: read-out: Activity
[26] = system: A549; assay: Growth inhibition of human A549/ATCC cells assessed as cell growth at 10^-4 M incubated for 48 hrs by sulforhodamine B assay; format: functional; conditions: A549, 48 h, read-out: Activity
[27] = read-out: LC50 (the source's name)
[28] = read-out: pLC50 (the source's name) (converted)

Chain of Albumin (P02769 whole entry): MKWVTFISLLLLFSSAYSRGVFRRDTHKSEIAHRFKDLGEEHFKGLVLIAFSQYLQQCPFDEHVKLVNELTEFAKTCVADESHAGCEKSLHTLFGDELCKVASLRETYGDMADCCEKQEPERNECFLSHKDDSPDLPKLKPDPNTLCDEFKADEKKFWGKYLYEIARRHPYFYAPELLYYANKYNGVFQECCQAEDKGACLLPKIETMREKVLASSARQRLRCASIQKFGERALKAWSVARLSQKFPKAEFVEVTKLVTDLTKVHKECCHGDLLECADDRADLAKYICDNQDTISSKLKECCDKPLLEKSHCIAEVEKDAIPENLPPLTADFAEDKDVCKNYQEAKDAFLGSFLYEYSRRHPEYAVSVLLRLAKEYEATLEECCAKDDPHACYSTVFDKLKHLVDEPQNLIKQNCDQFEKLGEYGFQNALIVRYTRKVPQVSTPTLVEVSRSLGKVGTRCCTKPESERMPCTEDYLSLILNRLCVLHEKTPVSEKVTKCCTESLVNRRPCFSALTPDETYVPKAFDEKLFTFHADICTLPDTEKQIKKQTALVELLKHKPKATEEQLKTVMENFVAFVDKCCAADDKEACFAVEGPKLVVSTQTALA

## c1ccc(-c2nc(Nc3ccc(-c4nc5ccccc5[nH]4)cc3)nc(N3CCOCC3)n2)cc1
[1]
  GI50: 1.63 µM
  TGI: 4.08 µM
[1]; [27]
  CC50: 8.74 µM
[2]
  growth at 0.01 µM: 94%
[3]
  growth at 1 µM: 30%
[4]
  growth at 100 µM: -91%
[5]
  growth at 10 µM: -77%
[6]
  growth at 1 µM: 64%
[7]; read-out: GI50
  GI50: 1.09 µM
[7]; [27]
  CC50: 6.31 µM
[7]; read-out: TGI
  TGI: 2.62 µM
[7]; read-out: pGI50 (converted)
  GI50: 1.1 µM
[7]; [28]
  CC50: 6.31 µM
[7]; read-out: pTGI (converted)
  TGI: 2.63 µM
[8]
  growth at 1 µM: 106%
[9]
  growth at 0.1 µM: 101%
[10]
  growth at 10 µM: -79%
[11]
  growth at 1 µM: 93%
[12]
  growth at 1 µM: 69%
[13]
  growth at 1 µM: 68%
[14]
  growth at 10 µM: -89.7%
[15]
  growth at 10 µM: 8.94%
[16]
  growth at 0.1 µM: 91%
[17]
  growth at 100 µM: -86%
[18]
  growth at 10 µM: -82.9%
[19]
  growth at 0.1 µM: 103%
[20]
  K: 3.2 ×10⁴ /M
[21]
  growth at 0.1 µM: 120%
[22]
  growth at 0.01 µM: 100%
[23]
  GI50: 1.51 µM
  TGI: 3.07 µM
[23]; [27]
  CC50: 6.25 µM
[24]; read-out: GI50
  GI50: 1.69 µM
[24]; [27]
  CC50: 5.9 µM
[24]; read-out: TGI
  TGI: 3.15 µM
[24]; read-out: pGI50 (converted)
  GI50: 1.7 µM
[24]; [28]
  CC50: 5.89 µM
[24]; read-out: pTGI (converted)
  TGI: 3.16 µM
[25]
  growth at 100 µM: -62%
[26]
  growth at 100 µM: -64%
